Source: ChEMBL document CHEMBL4014306, “Pyrazolopyrimidines as Potent Stimulators for Transient Receptor Potential Canonical 3/6/7 Channels” (J Med Chem, 2017)

tested on: HEK293; experiment: Induction of intracellular calcium level in HEK293 cells at 100 uM measured for 2.5 mins by Fluo-4-AM dye based FLIPR assay; format: cell-based; conditions: human, hek293, 2.5 min; call rule not given here

Row | Structure (SMILES) | Activity
1 | C[N+](C)(C)CCOC(N)=O.[Cl-] [CARBACHOL] | Toxic

molecular target: T1, Short transient receptor potential channel 4 (Mus musculus, UniProt Q9QUQ5); experiment: Antagonist activity at mouse TRPC4beta expressed in HEK293 cells co-expressing MOR decrease in DAMGO-evoked intracellular calcium level by Fluo-8-AM dye-based fluorescence assay; format: cell-based; conditions: not given
T1 sequence (Q9QUQ5 whole entry): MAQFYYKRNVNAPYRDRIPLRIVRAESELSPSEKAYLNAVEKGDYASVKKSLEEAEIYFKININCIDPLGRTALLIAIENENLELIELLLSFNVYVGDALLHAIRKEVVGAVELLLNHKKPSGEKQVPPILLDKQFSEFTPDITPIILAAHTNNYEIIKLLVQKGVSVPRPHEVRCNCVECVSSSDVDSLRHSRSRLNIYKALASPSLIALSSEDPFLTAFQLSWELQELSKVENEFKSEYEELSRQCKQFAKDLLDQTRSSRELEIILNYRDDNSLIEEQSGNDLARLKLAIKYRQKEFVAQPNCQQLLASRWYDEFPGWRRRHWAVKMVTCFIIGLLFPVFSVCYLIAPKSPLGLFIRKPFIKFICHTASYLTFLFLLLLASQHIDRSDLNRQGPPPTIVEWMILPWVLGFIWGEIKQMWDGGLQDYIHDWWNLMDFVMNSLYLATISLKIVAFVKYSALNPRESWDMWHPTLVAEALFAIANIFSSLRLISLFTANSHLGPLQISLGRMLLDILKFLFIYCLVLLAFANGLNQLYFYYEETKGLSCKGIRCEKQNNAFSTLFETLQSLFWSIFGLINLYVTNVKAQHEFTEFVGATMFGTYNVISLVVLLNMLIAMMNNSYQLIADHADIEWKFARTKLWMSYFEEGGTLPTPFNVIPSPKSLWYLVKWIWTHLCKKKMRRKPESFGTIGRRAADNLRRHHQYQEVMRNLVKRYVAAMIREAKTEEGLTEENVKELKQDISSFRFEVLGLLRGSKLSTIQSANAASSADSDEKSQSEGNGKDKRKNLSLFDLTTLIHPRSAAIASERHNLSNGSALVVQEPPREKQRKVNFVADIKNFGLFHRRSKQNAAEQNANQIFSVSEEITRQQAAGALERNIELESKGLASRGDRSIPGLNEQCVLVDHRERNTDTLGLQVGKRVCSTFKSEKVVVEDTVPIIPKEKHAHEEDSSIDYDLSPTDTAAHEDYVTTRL
How it was run: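 MOR/TRPC4β HEK293 cells loaded with Ca2+ dye. Compound given before 1 μM DAMGO. IC50 estimated from one experiment in triplicate.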

Row | Structure (SMILES) | IC50
2 | Cc1nn2c(O)cc(C3(C)CCN(C(=O)C(C)(C)C)CC3)nc2c1-c1ccc(F)cc1 | Not Active
3 | COc1ccc(S(=O)(=O)N2CCC(C)(c3cc(O)n4nc(C)c(-c5ccc(F)cc5)c4n3)CC2)cc1 | Not Active
4 | Cc1nn2c(O)cc(C3CCN(C(=O)C(C)(C)C)CC3)nc2c1-c1ccc(F)cc1 | Not Active
5 | Cc1nn2c(O)cc(C3(C)CCN(S(=O)(=O)c4c(F)cccc4F)CC3)nc2c1-c1ccc([N+](=O)[O-])cc1 | Not Active
6 | Cc1nn2c(O)cc(C3CCN(C(=O)OC(C)(C)C)CC3)nc2c1-c1ccc(Cl)cc1 | Not Active

Continued, values first:

Row | IC50 | Structure (SMILES)
7 | Not Active | COc1ccc(CC(=O)N2CCC(C)(c3cc(O)n4nc(C)c(-c5ccc([N+](=O)[O-])cc5)c4n3)CC2)cc1OC
8 | Not Active | CCOC(=O)N1CCC(C)(c2cc(O)n3nc(C)c(-c4ccc([N+](=O)[O-])cc4)c3n2)CC1
9 | Not Active | CCC(=O)N1CCC(C)(c2cc(O)n3nc(C)c(-c4ccc(F)cc4)c3n2)CC1
10 | Not Active | CCOC(=O)N1CCC(c2cc(O)n3nc(C)c(-c4ccc([N+](=O)[O-])cc4)c3n2)CC1
11 | Not Active | Cc1nn2c(O)cc(C3(C)CCN(C(=O)OC(C)(C)C)CC3)nc2c1-c1ccc(F)cc1

same assay, conditions: read-out: IC50

Row | IC50 [µM] | Structure (SMILES)
12 | 10 | Cc1nn2c(O)cc(C3CCN(C(=O)c4ccc(Br)nc4)CC3)nc2c1-c1ccc(F)cc1
13 | 35 | CCC(=O)N1CCC(c2cc(O)n3nc(C)c(-c4ccc(F)cc4)c3n2)CC1

molecular target: T2, Short transient receptor potential channel 6 (Mus musculus, UniProt Q61143); experiment: Agonist activity at mouse TRPC6 expressed in HEK293 cells co-expressing Gq11-PLCbeta fused M5 receptor assessed as increase in intracellular calcium level measured for 2.5 mins by Fluo-8-AM dye-based fluorescence assay; format: cell-based; conditions: not given
T2 sequence (Q61143 whole entry): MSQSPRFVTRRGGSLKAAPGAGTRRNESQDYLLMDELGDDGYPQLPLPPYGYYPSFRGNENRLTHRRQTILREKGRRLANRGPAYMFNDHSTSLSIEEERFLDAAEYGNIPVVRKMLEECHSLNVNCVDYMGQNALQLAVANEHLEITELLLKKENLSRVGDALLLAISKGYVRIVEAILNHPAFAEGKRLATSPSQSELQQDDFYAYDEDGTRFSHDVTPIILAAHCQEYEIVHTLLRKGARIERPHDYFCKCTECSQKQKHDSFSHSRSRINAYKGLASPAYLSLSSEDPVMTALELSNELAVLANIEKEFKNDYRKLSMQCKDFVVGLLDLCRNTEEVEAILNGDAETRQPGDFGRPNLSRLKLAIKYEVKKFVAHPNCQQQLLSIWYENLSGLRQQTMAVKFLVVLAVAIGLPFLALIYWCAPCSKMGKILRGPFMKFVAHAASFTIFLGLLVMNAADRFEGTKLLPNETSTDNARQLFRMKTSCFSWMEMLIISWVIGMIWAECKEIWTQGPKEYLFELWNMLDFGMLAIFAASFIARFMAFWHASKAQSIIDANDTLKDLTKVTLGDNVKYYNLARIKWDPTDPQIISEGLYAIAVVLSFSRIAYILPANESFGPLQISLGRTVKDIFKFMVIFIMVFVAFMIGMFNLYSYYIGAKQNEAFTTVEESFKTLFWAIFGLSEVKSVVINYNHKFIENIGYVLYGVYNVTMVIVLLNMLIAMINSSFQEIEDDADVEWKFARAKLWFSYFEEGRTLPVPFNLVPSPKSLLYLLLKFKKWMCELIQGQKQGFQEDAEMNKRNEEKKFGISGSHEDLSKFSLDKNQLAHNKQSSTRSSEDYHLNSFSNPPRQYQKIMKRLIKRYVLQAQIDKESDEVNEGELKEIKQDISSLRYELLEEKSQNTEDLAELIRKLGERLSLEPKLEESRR

Row | Structure (SMILES) | EC50
14 | Cc1nn2c(O)cc(C3(C)CCN(C(=O)C(C)(C)C)CC3)nc2c1-c1ccc(F)cc1 | Not Active
15 | COc1ccc(S(=O)(=O)N2CCC(C)(c3cc(O)n4nc(C)c(-c5ccc(F)cc5)c4n3)CC2)cc1 | Not Active
16 | Cc1nn2c(O)cc(C3CCN(C(=O)C(C)(C)C)CC3)nc2c1-c1ccc(F)cc1 | Not Active
17 | Cc1nn2c(O)cc(C3(C)CCN(S(=O)(=O)c4c(F)cccc4F)CC3)nc2c1-c1ccc([N+](=O)[O-])cc1 | Not Active
18 | Cc1nn2c(O)cc(C3CCN(C(=O)OC(C)(C)C)CC3)nc2c1-c1ccc(Cl)cc1 | Not Active

Other lines, results leading:

Row | EC50 | Structure (SMILES)
19 | Not Active | COc1ccc(CC(=O)N2CCC(C)(c3cc(O)n4nc(C)c(-c5ccc([N+](=O)[O-])cc5)c4n3)CC2)cc1OC
20 | Not Active | CCC(=O)N1CCC(C)(c2cc(O)n3nc(C)c(-c4ccc(F)cc4)c3n2)CC1
21 | Not Active | Cc1nn2c(O)cc(C3(C)CCN(C(=O)OC(C)(C)C)CC3)nc2c1-c1ccc(F)cc1

same assay, conditions: read-out: EC50

Row | Structure (SMILES) | EC50 [µM]
22 | Cc1nn2c(O)cc(C3CCN(C(=O)c4ccc(Br)nc4)CC3)nc2c1-c1ccc(F)cc1 | 12.3
23 | CCC(=O)N1CCC(c2cc(O)n3nc(C)c(-c4ccc(F)cc4)c3n2)CC1 | 28.8

Other lines, results leading:

Row | EC50 [µM] | Structure (SMILES)
24 | 8 | CCOC(=O)N1CCC(C)(c2cc(O)n3nc(C)c(-c4ccc([N+](=O)[O-])cc4)c3n2)CC1
25 | 2 | CCOC(=O)N1CCC(c2cc(O)n3nc(C)c(-c4ccc([N+](=O)[O-])cc4)c3n2)CC1
